Screens deposited in PubChem BioAssay by several laboratories.
Hits are enriched below; roughly 2% of the tested compounds scored in any of these assays.
EBV gp42 block: Epstein-Barr virus gp42 inhibitors, primary screen, biochemical, uHTS, fluorescence polarization; Glycoprotein 42 (Epstein-Barr virus (strain AG876)), Q1HVG2; Fluorescence polarization binding assay, mP read-out; inhibition, % (tested at 21.74 µM); actives 0.42% (n = 220,000); AID 1085, 2008
Target sequence (Q1HVG2 whole entry, looked up): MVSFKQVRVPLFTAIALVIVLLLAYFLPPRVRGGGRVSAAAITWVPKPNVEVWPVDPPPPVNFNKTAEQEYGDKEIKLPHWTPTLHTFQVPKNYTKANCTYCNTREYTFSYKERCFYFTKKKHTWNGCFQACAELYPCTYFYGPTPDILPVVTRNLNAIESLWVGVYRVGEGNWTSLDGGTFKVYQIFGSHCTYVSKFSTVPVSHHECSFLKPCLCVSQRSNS
PKD1 inh: inhibitors of human PKD1 kinase, biochemical, fluorescence polarization; Serine/threonine-protein kinase D1 (Homo sapiens), Q15139; PKD1 kinase fluorescence polarization assay; inhibition, % (test concentration not listed); actives 0.056% (n = 200,000); AID 797, 2007
Runt-SMMHC FRET: inhibitors of RUNX1 Runt–CBFb-SMMHC binding, primary screen, biochemical, FRET, Cerulean-Runt, Venus-CBFb-SMMHC, uHTS; Cerulean-Runt/Venus-CBFb-SMMHC FRET ratio 530/480, 1 h; actives 0.74% (n = 220,000); inhibition, % at 20 µM; Runt-related transcription factor 1 (Homo sapiens) + Core-binding factor subunit beta …;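 active = mean inhibition across duplicate retests at 20 µM reaching about 50%, limit read from the data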;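 note: 0% = DMSO wells and 100% = wells with excess untagged CBFb-SMMHC; inhibitors lower the FRET ratio by blocking Runt binding to CBFb-SMMHC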
MEX-5 binding: MEX-5 zinc finger RNA-binding disruptors – biochemical, C. elegans, fluorescence polarization, MLPCN library, primary screen; Zinc finger protein mex-5 (Caenorhabditis elegans), Q9XUB2; MEX-5/FITC-TCR2 RNA binding; active compounds read low; activity score (negative = inhibition of binding), % at 10 µM; actives 0.38% (n = 300,000); AID 1832, 2009;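 active = inhibition past about -25% in most replicates, and total fluorescence under double the plate's negative control median, limit read from the data; inconclusive = replicates evenly split on the limit, or fluorescence at least double controls; inactive = too little inhibition in most replicates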;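 note: 0% = DMSO and -100% = 5 µM competing unlabeled TCR2 RNA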
Target sequence (Q9XUB2 whole entry, looked up): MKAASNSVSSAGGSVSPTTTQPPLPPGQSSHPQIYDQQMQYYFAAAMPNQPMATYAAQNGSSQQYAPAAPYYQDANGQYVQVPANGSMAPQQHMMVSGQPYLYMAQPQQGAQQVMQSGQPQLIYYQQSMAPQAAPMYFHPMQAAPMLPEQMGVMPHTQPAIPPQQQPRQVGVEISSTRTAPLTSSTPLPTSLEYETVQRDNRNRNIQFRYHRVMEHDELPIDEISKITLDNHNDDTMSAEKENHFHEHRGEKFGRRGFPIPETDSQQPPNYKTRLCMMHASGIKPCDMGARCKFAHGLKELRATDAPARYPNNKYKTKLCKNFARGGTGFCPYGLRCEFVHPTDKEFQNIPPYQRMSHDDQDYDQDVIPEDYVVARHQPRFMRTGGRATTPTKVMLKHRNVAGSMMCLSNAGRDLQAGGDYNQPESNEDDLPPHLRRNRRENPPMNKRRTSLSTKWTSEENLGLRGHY
RanGTP-Imp inh: inhibitors of RanGTP-importin-beta interaction, primary screen, biochemical, FRET, CFP-Ran, YFP-importin-beta, homogeneous; Ran GTPase (GTP-bound) - importin-beta complex; inhibition, % (test concentration not listed); actives 1.1% (n = 300,000); cell-free CFP-Ran/YFP-importin-beta FRET ratio;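 active = more than half of the replicate wells show a fall in the fluorescence ratio signal beyond about 16%, limit read from the data, passing the limit was not always enough; inconclusive = exactly half of the replicate wells pass the set limit; inactive = fewer than half of replicates pass the limit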;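 note: 0% = DMSO wells and 100% = Ran loaded with GDP instead of GTP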
Runt-CBFb FRET: inhibitors of RUNX1 Runt–CBFb binding, primary screen, biochemical, FRET, Cerulean-Runt, Venus-CBFb, uHTS; Cerulean-Runt/Venus-CBFb FRET ratio 530/480, 1 h; actives 0.46% (n = 220,000); Runt-related transcription factor 1 (Homo sapiens) + Core-binding factor subunit beta …; inhibition, % at 20 µM;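 active = inhibition over about 50% at 20 µM in the single-dose screen, limit read from the data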;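 note: 0% = DMSO wells and 100% = excess unlabeled CBFb competitor control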
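Buffer or medium: Tris pH 7.5 buffer with BSA. Assay system: Cerulean-labeled Runt domain protein. Amount: each fluorescent fusion protein 100 nM. Read-out basis: loss of energy transfer signal. Incubation: 1 h compound exposure, room temperature. Probe or stimulus: Venus-CBFb binding partner, 100 nM. Detection: FRET, excitation 422 nm, emission at 530 and 480 nm.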
Numbers without * were called inactive; u = inconclusive; x = no result shown. Cut-off read from the data, not from the text of the source, unless noted: active = inhibition above about 50%; inactive = the rest.

SMILES	EBV gp42 block	PKD1 inh	Runt-SMMHC FRET	MEX-5 binding	RanGTP-Imp inh	Runt-CBFb FRET
Clc1cccc(/C=N/Nc2nnc(Cl)c3ccccc23)c1	-4	-5	3	2	34*	-2
O=C1c2cccc3cccc(c23)C(=O)C1(O)O	x	x	x	-59*	7	x
O=C(NCc1ccc(F)cc1)c1cc2c(s1)CS(=O)(=O)C2	x	x	x	-1	-1	x
O=C(Nc1cc2c(=O)n(-c3ccc(Oc4ccccc4)cc3)ccc2oc1=O)c1ccccc1	-5	-5	62*	-1	u	21
CC(=O)Cn1cnc2c(sc3nc(C)cc(C)c32)c1=O	-8	x	-2	-1	-2	1
O=C(Nn1c(O)c(C=C2N=c3ccccc3=N2)sc1=S)c1cccc(Cl)c1	-6	-2	-7	-1	-3	1
Nc1cccc(C(=O)OCC(=O)Nc2cccc3c2C(=O)c2ccccc2C3=O)c1	92*	-11	-2	0	1	-6
COc1cc(NC(=S)NC(C)(C)C)c(OC)cc1Cl	-4	-3	-4	0	11	5
NCCc1nc(-c2ccccc2)cs1	-5	-4	2	-1	-4	3
O=C(CSc1nncn1-c1cccnc1)N(c1ccccc1)c1ccccc1	-6	-7	2	-2	-1	3
Cc1nc2c3ccccc3nc(NNC(=O)CCC(=O)NCCC(C)C)n2n1	-7	-6	-4	-4	3	4
COc1cc(/C=N/c2oc(-c3ccccc3)cc2C#N)ccc1O	57*	-5	6	u	0	9
CCc1cc2c(-c3ccccc3)cc(=O)oc2c(CN2CCOCC2)c1O	16	-2	65	0	-2	-56
CC1(C)Cc2c(sc3ncn4c(=S)[nH]nc4c23)CO1	-21	7	60*	0	2	46
Cc1ccccc1C(=O)NNc1ccc(-c2csnn2)cc1	-11	x	-5	-1	1	1
N#CC1=C(N)N(c2ccccc2)C(=O)C1	-7	-5	-26	0	-5	-5
CCN1C(=O)c2cccc3c(S(=O)(=O)NCC4CCCO4)ccc1c23 (stereo not drawn)	-9	x	81	0	18*	-22
CC(=O)c1ccc2c(c1)c(C#N)c1ccccc1[n+]2[O-]	x	x	x	u	68*	x
CCN(CC)Cc1ccccc1Sc1ccccc1	-1	-6	3	1	3	-1
O=C(Cn1cnc(S(=O)(=O)N2CCCC2)c1)Nc1ccc(OC(F)(F)F)cc1	x	x	x	1	4	x
CCOC(=O)N1CCc2c(sc(NC(=O)C3COc4ccccc4O3)c2C(N)=O)C1 (stereo not drawn)	x	x	x	-10	1	x
Cc1cc(C)c2c(=O)n(CC(=O)N3CCC(N4CCCCC4)CC3)sc2n1	-9	-7	64*	0	-2	-10
N#CCCn1c(-c2nonc2NC(=O)c2ccccc2Cl)nc2ccccc21	-15	-4	2	-4	3	-2
O=C(NC(C(=O)N/N=C/c1c2ccccc2cc2ccccc12)c1n[nH]c(=O)c2ccccc12)c1ccccc1 (stereo not drawn)	-20	-5	8	3	97*	1
Cc1ccc([N+](=O)[O-])c(NC2OC(CO)C(O)C2O)c1 (stereo not drawn)	-2	9	0	1	4	2
SMILES	EBV gp42 block	PKD1 inh	Runt-SMMHC FRET	MEX-5 binding	RanGTP-Imp inh	Runt-CBFb FRET
COc1cc2c(cc1OC)-c1c(OC)c(OC)cc3ccnc(c13)C2=O	5	30	-6	-57*	-3	-4
Cc1cccn2c(=O)c(C=O)c(N3CC(C)OC(C)C3)nc12 (stereo not drawn)	-17	-1	-6	4	0	2
CCCCCCc1cc2cc(C(=O)NC)c(=N)oc2cc1O	x	1	60*	-23	166*	10
COc1ccc(C(CNC(=O)c2cccc(NS(=O)(=O)c3ccc(C)c(F)c3)c2)N2CCOCC2)cc1 (stereo not drawn)	x	x	x	2	-2	x
Cc1ccsc1CNC(=O)c1c(-c2ccccc2)noc1C	-4	x	1	-1	0	2
Cc1cc(=O)oc2cc(OC(=O)CCN3C(=O)c4ccccc4C3=O)ccc12	6	-7	35	0	4	15
Cc1nn(C(=O)c2ccco2)c(C)c1Sc1ccccc1	-5	6	-2	6	6	53*
O=C(OC1CCCCC1)c1ccc2c(c1)C1C=CCC1C(C(=O)O)N2 (stereo not drawn)	88*	-6	-3	x	x	-4
Cn1ccnc1C1CCCCN1C(=O)c1cc(COc2ccc(F)cc2F)on1 (stereo not drawn)	-9	x	5	0	-1	1
CCN1CCc2c(sc(NC(=O)c3ccc(S(=O)(=O)N4CCCCCC4)cc3)c2C(=O)NC)C1	x	x	x	-5	57*	x
N#C/C(=C(/O)CCCl)c1ccccn1	-4	3	92*	1	21*	49
O=C(COC(=O)c1cc(-c2ccc(Cl)s2)nc2ccccc12)NCc1ccco1	8	1	-16	1	1	0
CN1CCc2c(sc3c2C(=O)NC(/C=C\c2ccccc2)N3)C1 (stereo not drawn)	-8	x	70*	-8	121*	118*
O=C(NN1C(=O)c2ccccc2NC1c1ccccn1)c1ccc([N+](=O)[O-])cc1 (stereo not drawn)	-5	5	-4	-44*	u	2
c1ccc(C2CC(c3ccccc3)C(c3ccccc3)N2)cc1 (stereo not drawn)	x	x	x	2	2	x
C=CCOc1ccc(C2C(C(=O)c3cccs3)=C(O)C(=O)N2c2nnc(C)s2)cc1 (stereo not drawn)	x	7	x	-30*	-12	x
COc1cc2c3nnc(-c4ccc(F)cc4)c-3cn(Cc3ccccc3F)c2cc1OC	-64	1	-117	x	x	-151
CC(C(=O)Nc1ccc(C(=O)O)c(O)c1)N1C(=O)/C(=C\c2ccco2)SC1=S (stereo not drawn)	x	x	x	-26*	1	x
COC(=O)c1ccc(NC2=CC(=O)CC(C)(C)C2)cc1	-9	-8	1	-1	6	-2
O=C1C2CC=C(Cl)CC2C(=O)N1CC1Cc2ccccc2CO1 (stereo not drawn)	44	-4	-53	-26*	-11	-17
COc1cccc(NC(=O)CN(C)C(=O)CNC(=O)c2ccc3ccccc3c2)c1	x	x	x	2	1	x
CC(OC(=O)/C(C#N)=C/c1ccc(N(C)C)cc1)C(=O)N(C)Cc1ccccc1 (stereo not drawn)	x	x	x	-1	81*	x
Cc1[nH]n(-c2ccccc2)c(=S)c1C=Nc1ccc([N+](=O)[O-])cc1	-19	-6	74*	x	x	-7
